# Results from ChEMBL document CHEMBL1240410, “Cytotoxicity against cholangiocarcinoma cell lines of zerumbone derivatives” (Eur J Med Chem, 2010).
# Activity calls are given as the source filed them. The calls are words filed in the database; no cut-off is given here.
# Test system: not listed separately
# Experiment: Cytotoxicity against human KKU100 cells
# Type: functional, cell-based
# How it was run: (§1)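 SRB assay: cells seeded at 0.5–1.0 × 10^5 cells/mL and held 24 h at 37 °C. Compounds added in triplicate at final 0.025, 0.16, 0.8, 4 and 20 µg/well, with 0.1% DMSO as solvent control. Exposure was 72 h at 37 °C, plus a 1 h starting-cell plate. Cells fixed with TCA, stained with SRB, OD read at 510 nm. IC50 taken as 50% reduction of control protein increase.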
row,Structure (SMILES),IC50
1,C/C1=C\CC(C)(C)/C=C/C(=O)[C@H](C)[C@H](N)CC1 (racemic),16.4 µM
2,CCCCN[C@@H]1CC/C(C)=C/CC(C)(C)/C=C/[C@H](O)[C@@H]1C (racemic),35.3 µM
3,C/C1=C\CC(C)(C)C(C#N)CC(=O)/C(C)=C/CC1 (stereo not given),25.7 µM
4,CCCCN[C@@H]1CC[C@@]2(C)O[C@H]2CC(C)(C)/C=C/C(=O)[C@@H]1C (racemic),16.5 µM
5,Cc1c2ccncc2c(C)c2c1[nH]c1ccccc12 [ELLIPTECINE],25.2 µM

# Test system: not listed separately
# Experiment: Cytotoxicity against human KKU-M139 cells
# Type: functional, cell-based
# How it was run: as §1
row,Structure (SMILES),IC50
1,C/C1=C\CC(C)(C)/C=C/C(=O)[C@H](C)[C@H](N)CC1 (racemic),63.3 µM
2,CCCCN[C@@H]1CC/C(C)=C/CC(C)(C)/C=C/[C@H](O)[C@@H]1C (racemic),19.6 µM
3,C/C1=C\CC(C)(C)C(C#N)CC(=O)/C(C)=C/CC1 (stereo not given),55.9 µM
4,Cc1c2ccncc2c(C)c2c1[nH]c1ccccc12 [ELLIPTECINE],4.5 µM

# Test system: not listed separately
# Experiment: Cytotoxicity against human KKU-M156 cells
# Type: functional, cell-based
# How it was run: as §1
row,Structure (SMILES),IC50
1,C/C1=C\CC(C)(C)/C=C/C(=O)[C@H](C)[C@H](N)CC1 (racemic),69 µM
2,CCCCN[C@@H]1CC/C(C)=C/CC(C)(C)/C=C/[C@H](O)[C@@H]1C (racemic),26.3 µM
3,C/C1=C\CC(C)(C)C(C#N)CC(=O)/C(C)=C/CC1 (stereo not given),37.3 µM
4,CCCCN[C@@H]1CC[C@@]2(C)O[C@H]2CC(C)(C)/C=C/C(=O)[C@@H]1C (racemic),48.2 µM
5,Cc1c2ccncc2c(C)c2c1[nH]c1ccccc12 [ELLIPTECINE],9.34 µM

# Test system: not listed separately
# Experiment: Cytotoxicity against human KKU-M213 cells
# Type: functional, cell-based
# How it was run: as §1
row,Structure (SMILES),IC50
1,CCCCN[C@@H]1CC/C(C)=C/CC(C)(C)/C=C/C(=O)[C@@H]1C (racemic),36.6 µM
2,C/C1=C\CC(C)(C)/C=C/C(=O)[C@H](C)[C@H](N)CC1 (racemic),51.9 µM
3,CCCCN[C@@H]1CC/C(C)=C/CC(C)(C)/C=C/[C@H](O)[C@@H]1C (racemic),27.2 µM
4,C/C1=C\CC(C)(C)C(C#N)CC(=O)/C(C)=C/CC1 (stereo not given),45.1 µM
5,CCCCN[C@@H]1CC[C@@]2(C)O[C@H]2CC(C)(C)/C=C/C(=O)[C@@H]1C (racemic),37.6 µM
6,Cc1c2ccncc2c(C)c2c1[nH]c1ccccc12 [ELLIPTECINE],1.62 µM

# Test system: not listed separately
# Experiment: Cytotoxicity against human KKU-M214 cells
# Type: functional, cell-based
# How it was run: as §1
row,Structure (SMILES),IC50
1,CCCCN[C@@H]1CC/C(C)=C/CC(C)(C)/C=C/C(=O)[C@@H]1C (racemic),41.6 µM
2,C/C1=C\CC(C)(C)/C=C/C(=O)[C@H](C)[C@H](N)CC1 (racemic),59.6 µM
3,CCCCN[C@@H]1CC/C(C)=C/CC(C)(C)/C=C/[C@H](O)[C@@H]1C (racemic),16.1 µM
4,C/C1=C\CC(C)(C)C(C#N)CC(=O)/C(C)=C/CC1 (stereo not given),54.5 µM
5,C/C1=C\CC[C@@]2(C)O[C@H]2CC(C)(C)/C=C/C1=O (racemic),52.6 µM
6,C/C1=C\CC(C)(C)[C@H](C#N)CC(=O)[C@H](C)[C@H](C#N)CC1 (racemic),66.5 µM
7,C[C@H]1C(=O)/C=C/C(C)(C)C[C@@H]2O[C@]2(C)CC[C@H]1N (racemic),18.3 µM
8,CCCCN[C@@H]1CC[C@@]2(C)O[C@H]2CC(C)(C)/C=C/C(=O)[C@@H]1C (racemic),51 µM
9,Cc1c2ccncc2c(C)c2c1[nH]c1ccccc12 [ELLIPTECINE],1.01 µM

# Test system: KKU100
# Experiment: Cytotoxicity against human KKU100 cells at 75 uM
# Type: functional, cell-based
row,Structure (SMILES),Activity
1,C/C1=C\CC(C)(C)C(C#N)CC(=O)[C@H](C)[C@H](N(C)C)CC1 (stereo not given in full),inactive
2,CC(=O)N[C@@H]1CC/C(C)=C/CC(C)(C)/C=C/[C@H](O)[C@@H]1C (racemic),inactive
3,CCCCN[C@@H]1CC/C(C)=C/CC(C)(C)/C=C/C(=O)[C@@H]1C (racemic),inactive
4,CCCCN(C(C)=O)[C@@H]1CC/C(C)=C/CC(C)(C)/C=C/C(=O)[C@@H]1C,inactive
5,CC(=O)N[C@@H]1CC/C(C)=C/CC(C)(C)/C=C/C(=O)[C@@H]1C (racemic),inactive
6,C/C1=C\CC(C)(C)/C=C/C(=O)/C(C)=C/CC1,inactive
7,C[C@H]1C(=O)/C=C/C(C)(C)C[C@@H]2O[C@]2(C)CC[C@H]1NCc1ccccc1 (racemic),inactive
8,CC(=O)OC1/C=C/C(C)(C)C/C=C(\C)CC/C=C/1C (racemic),inactive
9,C/C1=C\CC(C)(C)/C=C/C(=O)[C@H](C)[C@H](NCc2ccccc2)CC1 (racemic),inactive
10,C/C1=C\CC(C)(C)/C=C/C(=O)[C@H](C)[C@H](N(C)C)CC1,inactive
11,C/C1=C\CC(C)(C)/C=C/[C@H](O)[C@@]2(C)O[C@H]2CC1 (racemic),inactive
12,C/C1=C\CC[C@@]2(C)O[C@H]2CC(C)(C)/C=C/C1=O (racemic),inactive
13,C/C1=C\CC(C)(C)[C@H](C#N)CC(=O)[C@H](C)[C@H](C#N)CC1 (racemic),inactive
14,C[C@H]1C(=O)/C=C/C(C)(C)C[C@@H]2O[C@]2(C)CC[C@H]1N (racemic),inactive
15,CC(=O)N[C@@H]1CC[C@@]2(C)O[C@H]2CC(C)(C)/C=C/C(=O)[C@@H]1C (racemic),inactive
16,C/C1=C\CC(C)(C)/C=C/C(O)/C(C)=C/CC1 (racemic),inactive

# Test system: KKU-M139
# Experiment: Cytotoxicity against human KKU-M139 cells at 75 uM
# Type: functional, cell-based
row,Structure (SMILES),Activity
1,C/C1=C\CC(C)(C)C(C#N)CC(=O)[C@H](C)[C@H](N(C)C)CC1 (stereo not given in full),inactive
2,CC(=O)N[C@@H]1CC/C(C)=C/CC(C)(C)/C=C/[C@H](O)[C@@H]1C (racemic),inactive
3,CCCCN[C@@H]1CC/C(C)=C/CC(C)(C)/C=C/C(=O)[C@@H]1C (racemic),inactive
4,CCCCN(C(C)=O)[C@@H]1CC/C(C)=C/CC(C)(C)/C=C/C(=O)[C@@H]1C,inactive
5,CC(=O)N[C@@H]1CC/C(C)=C/CC(C)(C)/C=C/C(=O)[C@@H]1C (racemic),inactive
6,C/C1=C\CC(C)(C)/C=C/C(=O)/C(C)=C/CC1,inactive
7,C[C@H]1C(=O)/C=C/C(C)(C)C[C@@H]2O[C@]2(C)CC[C@H]1NCc1ccccc1 (racemic),inactive
8,CC(=O)OC1/C=C/C(C)(C)C/C=C(\C)CC/C=C/1C (racemic),inactive
9,C/C1=C\CC(C)(C)/C=C/C(=O)[C@H](C)[C@H](NCc2ccccc2)CC1 (racemic),inactive
10,C/C1=C\CC(C)(C)/C=C/C(=O)[C@H](C)[C@H](N(C)C)CC1,inactive
11,C/C1=C\CC(C)(C)/C=C/[C@H](O)[C@@]2(C)O[C@H]2CC1 (racemic),inactive
12,C/C1=C\CC[C@@]2(C)O[C@H]2CC(C)(C)/C=C/C1=O (racemic),inactive
13,C/C1=C\CC(C)(C)[C@H](C#N)CC(=O)[C@H](C)[C@H](C#N)CC1 (racemic),inactive
14,C[C@H]1C(=O)/C=C/C(C)(C)C[C@@H]2O[C@]2(C)CC[C@H]1N (racemic),inactive
15,CCCCN[C@@H]1CC[C@@]2(C)O[C@H]2CC(C)(C)/C=C/C(=O)[C@@H]1C (racemic),inactive
16,CC(=O)N[C@@H]1CC[C@@]2(C)O[C@H]2CC(C)(C)/C=C/C(=O)[C@@H]1C (racemic),inactive
17,C/C1=C\CC(C)(C)/C=C/C(O)/C(C)=C/CC1 (racemic),inactive

# Test system: KKU-M156
# Experiment: Cytotoxicity against human KKU-M156 cells at 75 uM
# Type: functional, cell-based
row,Structure (SMILES),Activity
1,C/C1=C\CC(C)(C)C(C#N)CC(=O)[C@H](C)[C@H](N(C)C)CC1 (stereo not given in full),inactive
2,CC(=O)N[C@@H]1CC/C(C)=C/CC(C)(C)/C=C/[C@H](O)[C@@H]1C (racemic),inactive
3,CCCCN[C@@H]1CC/C(C)=C/CC(C)(C)/C=C/C(=O)[C@@H]1C (racemic),inactive
4,CCCCN(C(C)=O)[C@@H]1CC/C(C)=C/CC(C)(C)/C=C/C(=O)[C@@H]1C,inactive
5,CC(=O)N[C@@H]1CC/C(C)=C/CC(C)(C)/C=C/C(=O)[C@@H]1C (racemic),inactive
6,C/C1=C\CC(C)(C)/C=C/C(=O)/C(C)=C/CC1,inactive
7,C[C@H]1C(=O)/C=C/C(C)(C)C[C@@H]2O[C@]2(C)CC[C@H]1NCc1ccccc1 (racemic),inactive
8,CC(=O)OC1/C=C/C(C)(C)C/C=C(\C)CC/C=C/1C (racemic),inactive
9,C/C1=C\CC(C)(C)/C=C/C(=O)[C@H](C)[C@H](NCc2ccccc2)CC1 (racemic),inactive
10,C/C1=C\CC(C)(C)/C=C/C(=O)[C@H](C)[C@H](N(C)C)CC1,inactive
11,C/C1=C\CC(C)(C)/C=C/[C@H](O)[C@@]2(C)O[C@H]2CC1 (racemic),inactive
12,C/C1=C\CC[C@@]2(C)O[C@H]2CC(C)(C)/C=C/C1=O (racemic),inactive
13,C/C1=C\CC(C)(C)[C@H](C#N)CC(=O)[C@H](C)[C@H](C#N)CC1 (racemic),inactive
14,C[C@H]1C(=O)/C=C/C(C)(C)C[C@@H]2O[C@]2(C)CC[C@H]1N (racemic),inactive
15,CC(=O)N[C@@H]1CC[C@@]2(C)O[C@H]2CC(C)(C)/C=C/C(=O)[C@@H]1C (racemic),inactive
16,C/C1=C\CC(C)(C)/C=C/C(O)/C(C)=C/CC1 (racemic),inactive

# Test system: KKU-M213
# Experiment: Cytotoxicity against human KKU-M213 cells at 75 uM
# Type: functional, cell-based
row,Structure (SMILES),Activity
1,C/C1=C\CC(C)(C)C(C#N)CC(=O)[C@H](C)[C@H](N(C)C)CC1 (stereo not given in full),inactive
2,CC(=O)N[C@@H]1CC/C(C)=C/CC(C)(C)/C=C/[C@H](O)[C@@H]1C (racemic),inactive
3,CCCCN(C(C)=O)[C@@H]1CC/C(C)=C/CC(C)(C)/C=C/C(=O)[C@@H]1C,inactive
4,CC(=O)N[C@@H]1CC/C(C)=C/CC(C)(C)/C=C/C(=O)[C@@H]1C (racemic),inactive
5,C/C1=C\CC(C)(C)/C=C/C(=O)/C(C)=C/CC1,inactive
6,C[C@H]1C(=O)/C=C/C(C)(C)C[C@@H]2O[C@]2(C)CC[C@H]1NCc1ccccc1 (racemic),inactive
7,CC(=O)OC1/C=C/C(C)(C)C/C=C(\C)CC/C=C/1C (racemic),inactive
8,C/C1=C\CC(C)(C)/C=C/C(=O)[C@H](C)[C@H](NCc2ccccc2)CC1 (racemic),inactive
9,C/C1=C\CC(C)(C)/C=C/C(=O)[C@H](C)[C@H](N(C)C)CC1,inactive
10,C/C1=C\CC(C)(C)/C=C/[C@H](O)[C@@]2(C)O[C@H]2CC1 (racemic),inactive
11,C/C1=C\CC[C@@]2(C)O[C@H]2CC(C)(C)/C=C/C1=O (racemic),inactive
12,C/C1=C\CC(C)(C)[C@H](C#N)CC(=O)[C@H](C)[C@H](C#N)CC1 (racemic),inactive
13,C[C@H]1C(=O)/C=C/C(C)(C)C[C@@H]2O[C@]2(C)CC[C@H]1N (racemic),inactive
14,CC(=O)N[C@@H]1CC[C@@]2(C)O[C@H]2CC(C)(C)/C=C/C(=O)[C@@H]1C (racemic),inactive
15,C/C1=C\CC(C)(C)/C=C/C(O)/C(C)=C/CC1 (racemic),inactive

# Test system: KKU-M214
# Experiment: Cytotoxicity against human KKU-M214 cells at 75 uM
# Type: functional, cell-based
row,Structure (SMILES),Activity
1,C/C1=C\CC(C)(C)C(C#N)CC(=O)[C@H](C)[C@H](N(C)C)CC1 (stereo not given in full),inactive
2,CC(=O)N[C@@H]1CC/C(C)=C/CC(C)(C)/C=C/[C@H](O)[C@@H]1C (racemic),inactive
3,CCCCN(C(C)=O)[C@@H]1CC/C(C)=C/CC(C)(C)/C=C/C(=O)[C@@H]1C,inactive
4,CC(=O)N[C@@H]1CC/C(C)=C/CC(C)(C)/C=C/C(=O)[C@@H]1C (racemic),inactive
5,C/C1=C\CC(C)(C)/C=C/C(=O)/C(C)=C/CC1,inactive
6,C[C@H]1C(=O)/C=C/C(C)(C)C[C@@H]2O[C@]2(C)CC[C@H]1NCc1ccccc1 (racemic),inactive
7,CC(=O)OC1/C=C/C(C)(C)C/C=C(\C)CC/C=C/1C (racemic),inactive
8,C/C1=C\CC(C)(C)/C=C/C(=O)[C@H](C)[C@H](NCc2ccccc2)CC1 (racemic),inactive
9,C/C1=C\CC(C)(C)/C=C/C(=O)[C@H](C)[C@H](N(C)C)CC1,inactive
10,C/C1=C\CC(C)(C)/C=C/[C@H](O)[C@@]2(C)O[C@H]2CC1 (racemic),inactive
11,CC(=O)N[C@@H]1CC[C@@]2(C)O[C@H]2CC(C)(C)/C=C/C(=O)[C@@H]1C (racemic),inactive
12,C/C1=C\CC(C)(C)/C=C/C(O)/C(C)=C/CC1 (racemic),inactive
